Assay type in all cases: functional
For assay [1], the system named is Rattus norvegicus. The assay can be described thus: Antihypertensive activity in spontaneously hypertensive rats was measured as average blood pressure at 100 mg/kg, p.o. after 24 hours of postdose-1. The note with it: route oral. A digest of the protocol: (§1)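 SHR model with two successive doses, designated dose 1 and dose 2. Group-average blood pressure in mmHg was recorded before dosing and at 4 h and 24 h after each dose. The route is oral unless marked intra-arterial or subcutaneous. A table footnote marks doses that gave no significant lowering at 4 or 24 h postdose.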

Assay [2] relates to Rattus norvegicus. The assay can be described thus: Antihypertensive activity in spontaneously hypertensive rats was measured as average blood pressure at 100 mg/kg, p.o. after 24 hours of postdose-2. The note with it: route oral. A digest of the protocol:
as §1

The test system of assay [3] is Rattus norvegicus. The experiment in a line: Antihypertensive activity in spontaneously hypertensive rats was measured as average blood pressure at 4 mg/kg, po after 24 hours of postdose-1. A digest of the protocol: as §1
For assay [4], the system named is Rattus norvegicus. The experiment in a line: Antihypertensive activity in spontaneously hypertensive rats was measured as average blood pressure at 4 mg/kg, p.o. after 24 hours of postdose-2. The note with it: route oral. The procedure, abridged:
as §1

Assay [5] deals with Rattus norvegicus. The assay can be described thus: Antihypertensive activity in spontaneously hypertensive rats was measured as average blood pressure at 4 mg/kg, p.o. after 4 hours of postdose-1. The conditions noted are these: route oral. The procedure, abridged: as §1
Assay [6] has as its system Rattus norvegicus. The assay can be described thus: Antihypertensive activity in spontaneously hypertensive rats was measured as average blood pressure at 4 mg/kg, p.o. after 4 hours of postdose-2. The conditions noted are these: route oral. The procedure, abridged:
as §1

The test system of assay [7] is Rattus norvegicus. The experiment in a line: Antihypertensive activity in spontaneously hypertensive rats was measured as average blood pressure at 4 mg/kg, po before predose. A digest of the protocol: as §1
Assay [8] has as its system Rattus norvegicus. The experiment in a line: Antihypertensive activity in spontaneously hypertensive rats was measured as average blood pressure at 100 mg/kg, p.o. after 4 hours of postdose-1. The note with it: route oral. A digest of the protocol: as §1
In assay [9] the test system is Rattus norvegicus. The experiment in a line: Antihypertensive activity in spontaneously hypertensive rats was measured as average blood pressure at 100 mg/kg, p.o. after 4 hours of postdose-2. The conditions noted are these: route oral. A digest of the protocol: as §1
In assay [10] the test system is Rattus norvegicus. The experiment in a line: Antihypertensive activity in spontaneously hypertensive rats was measured as average blood pressure at 100 mg/kg, p.o. before predose. The note with it: route oral. The procedure, abridged: as §1
For assay [11], the system named is Rattus norvegicus. The experiment in a line: Antihypertensive activity in spontaneously hypertensive rats was measured as average blood pressure at 12 mg/kg, p.o. after 24 hours of postdose-1. The note with it: route oral. The procedure, abridged: as §1
Assay [12] relates to Rattus norvegicus. The assay can be described thus: Antihypertensive activity in spontaneously hypertensive rats was measured as average blood pressure at 12 mg/kg, p.o. after 24 hours of postdose-2. The note with it: route oral. The procedure, abridged: as §1
In assay [13] the test system is Rattus norvegicus. The assay can be described thus: Antihypertensive activity in spontaneously hypertensive rats was measured as average blood pressure at 12 mg/kg, p.o. after 4 hours of postdose-1. The conditions noted are these: route oral. The procedure, abridged:
as §1

Assay [14] relates to Rattus norvegicus. The experiment in a line: Antihypertensive activity in spontaneously hypertensive rats was measured as average blood pressure at 12 mg/kg, p.o. after 4 hours of postdose-2. The conditions noted are these: route oral. A digest of the protocol:
as §1

In assay [15] the test system is Rattus norvegicus. The assay can be described thus: Antihypertensive activity in spontaneously hypertensive rats was measured as average blood pressure at 12 mg/kg, p.o. before predose. The conditions noted are these: route oral. A digest of the protocol:
as §1

The subject of assay [16] is Rattus norvegicus. The assay can be described thus: Antihypertensive activity in spontaneously hypertensive rats was measured as average blood pressure at 50 mg/kg, p.o. before predose. The conditions noted are these: route oral. A digest of the protocol:
(§2)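 Spontaneously hypertensive rats dosed orally twice. Average blood pressure (mmHg) recorded before dosing and at 4 h and 24 h after the first dose and after the second dose. Postdose values checked for significant lowering against predose.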

In assay [17] the test system is Rattus norvegicus. The experiment in a line: Antihypertensive activity in spontaneously hypertensive rats was measured as average blood pressure at 50 mg/kg, p.o. after 4 hours of postdose-1. The note with it: route oral. A digest of the protocol: as §2
Assay [18] deals with Rattus norvegicus. The assay can be described thus: Antihypertensive activity in spontaneously hypertensive rats was measured as average blood pressure at 17 mg/kg, p.o. after 24 hours of postdose-1. The conditions noted are these: route oral. The procedure, abridged:
as §1

Assay [19] concerns Rattus norvegicus. The assay can be described thus: Antihypertensive activity in spontaneously hypertensive rats was measured as average blood pressure at 17 mg/kg, p.o. before predose. The conditions noted are these: route oral. The procedure, abridged:
as §1

The test system of assay [20] is Rattus norvegicus. The assay can be described thus: Antihypertensive activity in spontaneously hypertensive rats was measured as average blood pressure at 50 mg/kg, p.o. after 24 hours of postdose-1. The note with it: route oral. A digest of the protocol:
as §2

Assay [21] has as its system Rattus norvegicus. The experiment in a line: Antihypertensive activity in spontaneously hypertensive rats was measured as average blood pressure at 17 mg/kg, p.o. after 4 hours of postdose-2. The conditions noted are these: route oral. A digest of the protocol:
as §1

Assay [22] concerns Rattus norvegicus. The assay can be described thus: Antihypertensive activity in spontaneously hypertensive rats was measured as average blood pressure at 17 mg/kg, p.o. after 24 hours of postdose-2. The note with it: route oral. The procedure, abridged:
as §1

Assay [23] concerns Rattus norvegicus. The experiment in a line: Antihypertensive activity in spontaneously hypertensive rats was measured as average blood pressure at 17 mg/kg, p.o. after 4 hours of postdose-1. The note with it: route oral. A digest of the protocol: as §1

From ChEMBL document CHEMBL1121378, “Lipophilic and hydrophilic esters of 4-acetyl-2-(2-hydroxyethyl)-5,6-bis(4-chlorophenyl)-2H-pyridazin-3-one as antihypertensive agents” (1980) come the findings set out here.

Each structure is given as a SMILES string.

For the compound `CC(=O)c1c(-c2ccc(Cl)cc2)c(-c2ccc(Cl)cc2)nn(CCOC(=O)CN)c1=O.Cl`, the BP with Rattus norvegicus [1] is reported as 131 mmHg; with Rattus norvegicus [2], 166 mmHg; in the assay on Rattus norvegicus [3], 189 mmHg; with Rattus norvegicus [4] it was 175 mmHg; in the assay with Rattus norvegicus [5] it was 162 mmHg; in the assay with Rattus norvegicus [6], 161 mmHg. The BP in the assay with Rattus norvegicus [7] came out at 184 mmHg; in the assay with Rattus norvegicus [8], 138 mmHg; in the assay with Rattus norvegicus [9], 124 mmHg; in the assay with Rattus norvegicus [10], 178 mmHg; with Rattus norvegicus [11] it was 161 mmHg; in the assay with Rattus norvegicus [12] it was 164 mmHg. The BP in the assay with Rattus norvegicus [13] is 164 mmHg; in the assay with Rattus norvegicus [14], 153 mmHg; in the assay on Rattus norvegicus [15] it was 199 mmHg.
Take `Br.Br.CC(=O)c1c(-c2ccc(Cl)cc2)c(-c2ccc(Cl)cc2)nn(CCOC(=O)C(N)CCCCN)c1=O` (stereo not drawn): the BP is given as 231 mmHg in the assay on Rattus norvegicus [16]; 179 mmHg with Rattus norvegicus [17]; 162 mmHg with Rattus norvegicus [18]; 189 mmHg in the assay with Rattus norvegicus [19]; 173 mmHg in the assay on Rattus norvegicus [20]; 143 mmHg in the assay with Rattus norvegicus [21]. The figures for the BP in the assay with Rattus norvegicus [22] and in the assay with Rattus norvegicus [23] were 175 mmHg and 165 mmHg, respectively.
